# Sampled rows, rich in hits. Any-hit rate of the full collection: about 2.9%.
# PRMT1 FP inh = PRMT1 methyltransferase inhibitors, primary screen, biochemical, fluorescence polarization | Protein arginine N-methyltransferase 1 (Homo sapiens), Q99873 | recombinant PRMT1, activity-based probe fluorescence polarization | inhibition, % at 2.79 µM | 370,000 tested, 1.3% active;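 active means inhibition above about 21% made by adding two undisclosed values, limit read from the data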
# ABHD5 PLIN5 PPI = ABHD5-PLIN5 interaction inhibitors, primary screen, cell lysate, split luciferase complementation, luminescence; Perilipin-5 (Homo sapiens) + 1-acylglycerol-3-phosphate O-acyltransferase ABHD5 (Homo …; Split G. princeps luciferase complementation, 4 h; inhibition, % at 4 µM; 360,000 tested, 0.78% active; AID 602281, 2012;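 active means inhibition above the mean inhibition across every tested compound plus 3 SD, cut at about 22% in these data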
# Target sequence (Q00G26 whole entry, looked up): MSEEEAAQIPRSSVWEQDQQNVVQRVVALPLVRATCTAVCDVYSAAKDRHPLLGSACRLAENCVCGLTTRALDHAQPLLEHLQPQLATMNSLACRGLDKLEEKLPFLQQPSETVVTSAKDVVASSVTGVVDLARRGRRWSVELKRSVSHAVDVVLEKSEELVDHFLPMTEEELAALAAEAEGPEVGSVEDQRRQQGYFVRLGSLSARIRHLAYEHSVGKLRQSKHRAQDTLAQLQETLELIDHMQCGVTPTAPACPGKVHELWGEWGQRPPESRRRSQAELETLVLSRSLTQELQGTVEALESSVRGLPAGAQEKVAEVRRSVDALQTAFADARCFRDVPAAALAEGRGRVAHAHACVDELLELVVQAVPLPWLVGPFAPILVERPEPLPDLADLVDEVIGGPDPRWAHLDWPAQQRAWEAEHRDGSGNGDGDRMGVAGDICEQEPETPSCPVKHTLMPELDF
# Target sequence (Q8WTS1 whole entry, looked up): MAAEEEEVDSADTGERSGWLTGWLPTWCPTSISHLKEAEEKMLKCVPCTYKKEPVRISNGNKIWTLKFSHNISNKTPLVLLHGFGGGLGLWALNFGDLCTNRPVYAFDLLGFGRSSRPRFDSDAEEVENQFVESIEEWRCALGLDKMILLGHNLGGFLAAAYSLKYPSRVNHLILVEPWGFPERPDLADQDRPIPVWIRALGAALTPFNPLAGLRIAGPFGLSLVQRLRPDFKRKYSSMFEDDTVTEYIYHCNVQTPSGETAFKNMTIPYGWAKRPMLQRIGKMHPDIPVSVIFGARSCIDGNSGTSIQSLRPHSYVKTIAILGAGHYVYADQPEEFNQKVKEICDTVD
# NS3 helicase inh = inhibitors of HCV NS3 helicase, primary screen, biochemical, Cy5 molecular beacon fluorescence; 290,000 tested, 0.56% active; Hepatitis C virus NS3 helicase; NS3 helicase DNA unwinding; AID 1800, 2009; inhibition, % at 10.9 µM;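 active means inhibition above the mean of all tested compounds plus 3 SD, set per campaign, cut at about 35% in these data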
#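 Assay system – hepatitis C virus NS3 helicase domain fragment enzyme · Buffer or medium – MOPS pH 6.5, MgCl2, DTT, Tween20, BSA · Reagent – Cy5/quencher beacon DNA duplex and ATP to start · Compound – single 10.9 µM dose · Timing – 1 h at 25 °C · Technique – Cy5 beacon fluorescence read at start and 1 h · Measure – % inhibition of unwinding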
# APOBEC3A inh = APOBEC3A ssDNA deaminase inhibitors, primary screen, selectivity assay for APOBEC3G inhibitor project, biochemical, FAM/TAMRA oligo cleavage fluorescence; DNA dC->dU-editing enzyme APOBEC-3A (Homo sapiens), P31941; recombinant A3A, FAM/TAMRA ssDNA deamination fluorescence; inhibition, % at 20 µM; 330,000 tested, 0.41% active; AID 493011, 2011;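 active means at least 40% inhibition at 20 µM here, with at most 30% in a related deaminase screen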
# HCV core dimer = inhibitors of HCV core protein dimerization, primary screen, biochemical, TR-FRET, high-throughput | TR-FRET GST/Flag-core106 dimerization, 1536-well | inhibition, % at 5 µM | 300,000 tested, 0.33% active | AID 1899, 2009;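 active means inhibition above the mean of all tested compounds plus 3 SD, set per screening campaign, cut at about 45% in these data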
#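 test system = GST/Flag-tagged HCV core106 proteins | probe or stimulus = Eu donor and XL665 acceptor anti-tag antibodies | times = compound-protein-antibody incubation 4 h at 22.5 °C | signal = TR-FRET, excitation 340 nm, emission 617 and 671 nm | measure = percent inhibition of core106 dimerization signal | controls = wells lacking GST-core106 and wells with excess unlabelled core106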
# APOBEC3G inh = APOBEC3G DNA deaminase inhibitors, primary screen, biochemical, fluorescence, single-stranded DNA substrate, uHTS; inhibition, % at 20 µM; 330,000 tested, 0.28% active; recombinant A3G, ssDNA deamination FAM/TAMRA fluorescence; DNA dC->dU-editing enzyme APOBEC-3G (Homo sapiens), Q9HC16;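 active means inhibition of at least 40% at 20 µM, with no more than 30% in the related APOBEC3A deaminase screen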
# ABHD5-PLIN5 conf = ABHD5-PLIN5 interaction inhibitors, confirmation, biochemical, luminescence | shares compounds with ABHD5 PLIN5 PPI | inhibition, % at 4 µM | 2,200 tested, 67% active | AID 651612, 2012; in the data active means inhibition above about 23%
# HNF4 split-luc = HNF4 dimerization inhibitors, counter-screen for ABHD5-PLIN5 interaction inhibitor project, biochemical, split-luciferase complementation, luminescence; 2,200 tested, 77% active; shares compounds with ABHD5 PLIN5 PPI; inhibition, % at 4 µM;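 active means mean inhibition across replicate wells exceeding the computed hit threshold, cut at about 13% in these data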;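 further: light from luciferase halves that rejoin when HNF4 fusion proteins dimerize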
# Numbers stand for hits; i = inactive; nt = no result shown; ! = not confirmed by another sample.
SMILES,PRMT1 FP inh,ABHD5 PLIN5 PPI,NS3 helicase inh,APOBEC3A inh,HCV core dimer,APOBEC3G inh,ABHD5-PLIN5 conf,HNF4 split-luc
CC(C)=CC(=O)NCC1CCN(C(=O)C(=O)c2cc3ccccc3o2)CC1,i,nt,nt,nt,nt,nt,nt,nt
CCSc1nc2ccccc2n1C(=O)/C=C\c1ccc(OC)c(OC)c1,i,40,i,i,i,i,77,60
CCOc1ccc(S(=O)(=O)N(CC(=O)NCc2cccnc2)c2ccc(F)cc2)cc1,i,40,i,i,i,i,i,i
NC(=O)c1cc[n+](CC2=C(C(=O)O)N3C(=O)[C@@H](NC(=O)C(c4ccccc4)S(=O)(=O)[O-])[C@H]3SC2)cc1 (some centres undefined),nt,i,i,i,i,i,nt,nt
CC1(C)c2ccccc2N2CC(=O)N[C@@]21/C=C/C=C/c1ccccc1,i,34,i,i,i,i,i,i
CCOC(=O)c1c(CSC(=N)N)n(-c2ccc(C)cc2)c2cc(Br)c(OC(C)=O)cc12,i,30.9,i,i,i,i,32.7,29.7
COCCn1c(SCC#N)nnc1-c1ccccc1O,i,57,i,i,i,i,i,i
On1cnnc1-c1ccccc1,i,i,i,i,i,i,nt,nt
COc1ccc(Cl)cc1C(=O)CSc1nnnn1C,i,i,i,i,i,i,nt,nt
O=C(Nc1nnc(SCc2ccc(F)cc2)s1)C1Cc2ccccc2CN1C(=O)c1ccco1 (centres undefined),i,i,i,i,i,i,nt,nt
COc1cc(/C=C2\COC/C(=C\c3ccc(O)c(OC)c3)C2=O)ccc1O,i,54,i,i,i,i,90,84
Cc1cc(SCc2cccc([N+](=O)[O-])c2)nc(=O)[nH]1,i,i,i,i,i,i,nt,nt
CN(C)CCn1cnc2c(c1=N)C(c1ccccc1)c1ccc3ccccc3c1O2 (centres undefined),i,26,i,i,i,i,i,i
Cc1ccc(C2=NN=C(NC(=O)CSc3nncn3C)SC2)cc1,94,45,i,i,i,i,70,102
OCC[C@@H]1C[C@H](O)[C@@H](O)[C@@]2(OCCCc3cc(C(F)(F)F)ccc32)O1,i,i,nt,nt,nt,nt,nt,nt
Cc1cc(NC(=O)CSc2nc(Cc3ccccc3)c(C)[nH]2)no1,i,i,i,i,i,i,nt,nt
Cc1noc(/C=C/c2cccnc2)c1[N+](=O)[O-],i,36.6,i,i,i,i,47.5,33.5
O=C(CCN1C(=O)/C(=C/c2ccccc2Cl)SC1=S)NN1CCOCC1,i,i,i,i,i,i,nt,nt
CC(C)c1ccc(NC(=O)c2csnn2)cc1,i,24,i,i,i,i,i,i
CN(C)CCCN(C(=O)CCSc1ccccc1)c1nc2cc3c(cc2s1)OCO3,i,27,i,i,i,i,i,19
C/C(=N\NC(=O)c1nnn(-c2nonc2N)c1CN(C)c1ccccc1)c1cccnc1,i,i,i,i,i,i,nt,nt
NC(=O)c1sc2nc3c(c(-c4ccco4)c2c1N)CCCC3,i,i,i,i,i,i,nt,nt
C/C(=N\NC(=O)c1nnn(-c2nonc2N)c1CN1CCC(C)CC1)c1ccc(Br)cc1,i,i,nt,nt,nt,nt,nt,nt
O=c1[nH]c(/C=C/c2ccccc2)c([N+](=O)[O-])c(=O)[nH]1,i,27.0,i,i,nt,i,73.0,62.5
O=c1c(C(c2ccc(O)cc2)c2c(O)nc3n(c2=O)CCS3)c(O)nc2n1CCS2,i,53.1,i,i,i,i,89.5,79.3
SMILES,PRMT1 FP inh,ABHD5 PLIN5 PPI,NS3 helicase inh,APOBEC3A inh,HCV core dimer,APOBEC3G inh,ABHD5-PLIN5 conf,HNF4 split-luc
COc1ccc(/C=C\C(=O)c2c(O)ccc3c(C)cc(=O)oc23)cc1OC,i,49.8,i,i,i,i,74.0,60.9
CN(C)CCCN(C(=O)CCS(=O)(=O)c1ccccc1)c1nc2cc3c(cc2s1)OCO3,i,26,i,i,i,i,i,49
C#CCOCCOCCOCCNc1nc(N2CCN(C(=O)CCCCCCCCCCNC(=O)[C@H]([C@@H](C)CC)n3cc(CCCCN=C(N)N)nn3)CC2)nc(N2CCN(C(=O)CCCCCCCCCCNC(=O)[C@H](CCCCN)n3cc(C[C@@H](C)CC)nn3)CC2)n1,nt,nt,nt,i,i,i,nt,nt
CCc1cccc(NC(=S)N(CCCOC(C)C)C2CCN(C(C)=O)CC2)c1,i,i,i,i,i,i,nt,nt
CCn1cc(C(=O)O)c(=O)c2cnc(N3CCN(C(=S)NC(=O)c4ccc(OC)cc4)CC3)nc21,i,i,i,i,i,i,nt,nt
O=C(CSc1c2c(nc3cc(Cl)ccc13)CCCC2)NCc1ccco1,23.2,24.3,i,i,i,i,42.4,38.0
Cc1c(C(c2cccc(O)c2)c2c(C)n(C)n(-c3ccccc3)c2=O)c(=O)n(-c2ccccc2)n1C,i,i,i,i,i,i,nt,nt
O=C(/C=C/c1ccco1)NC(=S)Nc1cc(-c2nc3ccccc3s2)ccc1Cl,i,i,i,nt,i,nt,nt,nt
CC(C)(C#N)NC(=O)C1CCCN1S(=O)(=O)c1ccc2ccccc2c1 (centres undefined),i,i,i,i,i,i,nt,nt
O=C(O)c1ccc(N2CCCS2(=O)=O)cc1,i,i,i,i,i,i,nt,nt
Cc1ccc(C2NC(=O)c3c(sc(C)c3C)N2)c(O)c1 (centres undefined),i,i,i,i,i,i,nt,nt
O=c1[nH]cnc(O)c1C1C=CC=CC=C1,i,49.9,nt,nt,nt,nt,32.3,48.7
CN1CCN(CC#CCn2c3ccccc3c3ccccc32)CC1,i,23,i,i,i,i,i,i
N#CCc1c(C#N)c(N)nc(N2CCN(Cc3ccc4c(c3)OCO4)CC2)c1C#N,i,26,i,i,i,i,i,i
O=C(/C=C/c1ccccc1)c1ccc2c(c1)OCO2,i,30,i,i,i,i,50,34
COc1ccccc1-c1cc(C(F)(F)F)nc(S(C)(=O)=O)n1,i,43.6,i,i,i,i,67.1,86.5
